From PubChem
Shown are actives, neighbours in structure and some others; about 0.95% of the full set was active somewhere.
PvdQ acylase: P. aeruginosa PvdQ acylase inhibition; 340,000 tested, 0.063% active; purified PvdQ acylase, fluorescence plate reader; inhibition, % at 10 µM; in the data active means inhibition above about 30%, passing the limit was not always enough;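 further: 0% = vehicle neutral wells and 100% = reference inhibitor wells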
CAL PDZ FP-1: inhibitors of human CAL PDZ peptide binding. Q9HD26. purified CAL PDZ, TMR-peptide fluorescence polarization, 1 h. inhibition, % at 24.9 µM. 300,000 tested, 0.92% active;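 active means mean inhibition of at least 30% with at least half of replicates also reaching 30%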;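 further: 0% = DMSO neutral control and 100% = excess unlabeled competitor peptide PRC23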
CAL PDZ FP-2: human CAL PDZ-peptide interaction inhibition; Q9HD26; purified CAL PDZ, TMR-peptide fluorescence polarization, 1 h; inhibition, % at 20 µM; 330,000 tested, 0.02% active;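 active means highest replicate inhibition of at least 40%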;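 further: plate controls were DMSO neutral control wells for no effect and unlabeled competitor peptide control wells for full effect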
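Read-out basis: mP drop reported as inhibition | Assay system: Tagged CAL PDZ protein CerCALP, purified | Benchmarks: Unlabelled peptide for full inhibition, DMSO wells as neutral | Schedule: 1 h incubation at room temperature before polarization reading | Buffer or medium: Sodium phosphate/NaCl buffer pH 7.4 with TCEP, IgG, Thesit | Doses: Single point, 20 µM | Measured by: Fluorescence polarization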
miR122 inh: blocks miR-122 activity in Huh7 sensor cells; Huh7 miR-122 Renilla luciferase sensor, 48 h; neutral wells = 0, positive control = 100; activation (reporter increase), % at 12.5 µM; 340,000 tested, 0.3% active; AID 602342;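 active means mean replicate activation score at least 90 and every replicate individually at or above 90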;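 further: higher luciferase means less miR-122 activity so hits act as miR-122 inhibitors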
The depositor's hits bear a star; · = not tested or not shown; + = active, no number; [ ] = dose if it differs, or a comment.

SMILES	PvdQ acylase	CAL PDZ FP-1	CAL PDZ FP-2	miR122 inh
Cc1ccc([N+](=O)[O-])cc1NC1CC(O)C(CO)O1 (stereo not given)	-2.2	31.1*	1.0	-2.1
CCC1(C)CC2(CCCN(CCC(O)(c3ccccc3)c3ccccc3)C2)CCO1 (stereo not given)	4.5	·	-1.7	·
COc1ccc(-c2nnn(CC(=O)N(CCN3CCOCC3)C(C(=O)NC3CCCC3)c3ccco3)n2)cc1 (stereo not given)	-11.0	52.7*	-0.8	·
COc1cc(CCC(=O)OCC(=O)Nc2ccccc2F)cc(OC)c1OC	-10.7	-3.9	-2.7	-2.9
CCC(=O)N1CCCc2cc(S(=O)(=O)N3CCN(C4CCCCC4)CC3)ccc21	-16.5	41.8*	·	-5.8
Cc1cc(C)c(S(=O)(=O)NCCc2ccccc2)c(C)c1	-1.8	-0.7	1.3	·
CC(=O)n1nc(-c2ccccc2)nc1NCc1cccs1	-15.0	71.6*	7.5	·
C[C@H]1CN([C@@H](C)CO)S(=O)(=O)c2ccc(C3=CCCC3)cc2O[C@H]1CN(C)C(=O)c1ccc(F)cc1	·	·	·	-5.4[16.7 µM]
Cc1cc(C)n2nc(SCc3cccc(S(=O)(=O)N(C)C)c3)nc2n1	-15.7	42.8*	·	·
COc1ccc(Oc2nc(-c3ccccn3)ncc2OC)cc1	6.8	5.5	-0.5	·
Cc1ccc(C(=O)c2cc3c(cc2N)OCCO3)cc1	-6.2	3.9	0.2	0.4
C[C@@H]1CN([C@@H](C)CO)C(=O)c2cccc(NS(=O)(=O)c3cn(C)cn3)c2O[C@H]1CN(C)C(=O)NC1CCCCC1	·	·	·	1.7[16.7 µM]
Cc1cc(NC(=O)Nc2ccc(F)c(Cl)c2)no1	43.8*	·	-8.5	-0.3
O=C1CC(c2ccccc2)Oc2ccccc21 (stereo not given)	0.3	-5.3	-1.7	0.1
N#CC(c1cccc(Cl)c1)c1ncc(C(F)(F)F)cc1Cl (stereo not given)	51.9*	0.2	-2.3	-27.8
CC(C)CCNC1c2ccccc2C(=O)N1Cc1ccccc1 (stereo not given)	-14.9	87.9*	·	1.2
COc1ccc(CCN(C)C(=O)c2c(C)nn(CC(C)C)c2Cl)cc1OC	-13.8	103.5*	-1.2	-6.7
c1ccc(-c2cc(-c3ccc(N4CCOCC4)cc3)nc3ccccc23)cc1	-9.9	37.0*	-0.7	-10.7
CC(C)Cn1c(=O)c2ccccc2n2c(SCC(=O)N3c4ccccc4CC3C)nnc12 (stereo not given)	11.3	2.2	-1.4	1.2
COc1ccc(OC)c(S(=O)(=O)NC2CC2)c1	-8.9	3.2	0.8	7.2
Cc1cc(C(=O)CSc2nnnn2-c2ccccc2)c(C)n1CCc1ccccc1	0.0	-3.8	0.3	-5.1
COC(=O)c1ccc(COC(=O)CNC(=O)CNC(=O)c2ccc(OC)cc2)cc1	-4.0	1.6	0.4	·
O=C(C[C@H]1C[C@H]2c3cc(NC(=O)Nc4ccc(C(F)(F)F)cc4)ccc3O[C@H]2[C@@H](CO)O1)NC1CCCCC1	·	·	·	-3.4[16.7 µM]
N#Cc1ccc(CSc2nc(N)cc(N)n2)cc1	-13.9	72.2*	-3.4	0.1
Cc1cc(NC(=O)CSc2nc3c(sc4ccccc43)c(=O)n2CCCN2CCOCC2)n[nH]1	-10.0	1.5	-1.7	178.3*
SMILES	PvdQ acylase	CAL PDZ FP-1	CAL PDZ FP-2	miR122 inh
Cc1ccc(CN2C(=O)C(C)(C)Oc3ccc(C(=O)N4CCCCC4)cc32)cc1	-9.1	-1.0	·	317.8*
COC(=O)c1cccc(-n2c(C)cc(C=O)c2C)c1	-12.6	-0.4	-2.5	·
CC(=O)NC12CC3CC(C1)CC(C(=O)Nc1cccc(S(=O)(=O)N4CCCCCC4)c1)(C3)C2	-13.1	193.7*	-1.9	-9.5
Cc1ccc(C(=O)OCC(=O)NCCN2C(=O)CSC2=O)cc1[N+](=O)[O-]	0.8	3.0	-0.6	-0.2
CC(NC(=O)CN(Cc1ccccc1)S(=O)(=O)c1ccccc1)c1cccnc1 (stereo not given)	6.3	-5.1	-0.8	3.5
Cc1ccc(OCC(=O)Nc2c(C)ccc3nsnc23)cc1	-4.7	52.4*	-0.2	-0.9
COC(=O)c1cc(-c2cccc(OC)c2)on1	47.1*	-5.1	-4.2	-1.3
CCOC(=O)CC(C#N)c1cn(C)c2ccccc12 (stereo not given)	37.6*	-7.3	-1.8	0.0
COc1ccccc1/C=C/C(=O)OCC(=O)NC1CC1	8.2	-0.5	-0.5	·
COc1ccc(S(=O)(=O)N(C)C[C@H]2Oc3ccc(NC(=O)Nc4ccc(F)cc4)cc3C(=O)N([C@H](C)CO)C[C@H]2C)cc1	·	·	·	101.2*[16.7 µM]
COc1ccc(OC)c(S(=O)(=O)Nc2cc3c4c(c2)CCC(=O)N4CCC3)c1	-12.1	2.2	-0.2	138.4*
Fc1cccc2sc(N3CCCC3)nc12	17.9	-7.4	13.4	·
CCCNC(=O)Nc1cc(OC)c(OC)cc1Cc1nccc2cc(OC)c(OC)cc12	10.5	-3.6	-1.6	-6.3
CCOc1ccc(Cl)cc1C1=CC(=O)C[C@H](c2ccc(OC)cc2)C1	-4.3	-1.7	-0.1	25.4
O=[N+]([O-])c1ccc(N2CCSCC2)cc1	54.3*	-3.2	-2.2	-7.8
Cc1ccc(S(=O)(=O)NCCN(CCNS(=O)(=O)c2ccc(C)cc2)S(C)(=O)=O)cc1	-18.1	52.1*	-0.6	11.6
CCCS(=O)(=O)NC(=O)C1(C)CCCN(C(=O)c2ccccc2Br)C1 (stereo not given)	·	·	·	-5.2
CC(C)C1Cc2c(sc3c2c(=O)n(-c2ccccc2)c2n[nH]c(=S)n32)CO1 (stereo not given)	-12.8	+	-0.6	·
COc1ccc(CNCc2cccc(C)c2)cc1	1.5	·	-1.1	-1.6
CCN1C(=O)/C(=C\N2CCCc3ccccc32)SC1=S	-8.4	-3.8	-0.9	·
C=CCOC(=O)c1ccc(-n2cnc(C)n2)nc1	70.7*	-2.7	-2.7	·
Clc1cccc(Cl)c1CSc1nnc(CN2CCOCC2)n1-c1ccccc1	0.3	-2.9	-0.9	125.8*
CCN(CC(=O)NCc1cccs1)C(=O)c1cc(=O)[nH]c2ccccc12	-9.9	73.9*	-0.5	·
COC(=O)C1C(O)=C(C=Nc2cccc3ccccc23)C(=O)CC1(C)C (stereo not given)	-15.5	59.6*	-2.2	·
COc1ccc(NC(=O)CN2C(=O)NC3(CCCCCC3)C2=O)cc1Cl	10.2	2.7	0.7	8.8
CCOc1ccc(/C=C/C(=O)c2ccccc2)cc1OC	-15.2	0.9	-0.7	·
COc1ccc(CN2CCC(n3nccc3NC(=O)C3CCCC3)CC2)c(OC)c1	-0.1	-0.7	-2.4	·
CCOC(=O)c1ccc(S(=O)(=O)NCC(C)(C)N2CCOCC2)cc1	-6.2	56.3*	0.5	·
COc1cc2c(cc1OC)/C(=C/C(=O)c1ccc(F)cc1)NCC2	-12.3	-4.4	-1.3	4.2
Cc1ccc(NS(=O)(=O)c2ccc(C(=O)NCc3ccncc3)cc2)cc1	-16.7	-2.4	-3.1	5.8
